In ChEMBL document CHEMBL5257020, “Discovery of a 9-mer Cationic Peptide (LTX-315) as a Potential First in Class Oncolytic Peptide” (J Med Chem, 2016):
Where a SMILES comes first, the peptide text is derived from it. [ ]: non-standard residue; d: D form. ξ: configuration not given here. Bip = N[C@@H](Cc1ccc(-c2ccccc2)cc1)C(=O)O; ξBip = NC(Cc1ccc(-c2ccccc2)cc1)C(=O)O; ξDip = NC(C(=O)O)C(c1ccccc1)c1ccccc1

Columns and labels:
Raji = test: Cytotoxicity against human Raji cells assessed as inhibition of cell proliferation incubated for 4 hrs by MTS assay; assay type: functional, cell-based
Outline: (§1)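 Cells grown in RPMI-1640 with 2 mM L-glutamine and 10% FBS, plated, then held 24 h at 37 °C. Adherent lines washed once in FBS-free medium. Cells exposed 4 h at 37 °C, 5% CO2 in FBS-free medium to 10 concentrations (1/4 steps, 400 μM top). 1% Triton X-100 served as positive control. MTS/PMS added for 2 h, then OD 490 nm read. IC50 from semilog curves; three independent experiments, quadruplicate wells.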

[1] = Stability in pooled and cryopreserved human hepatocytes assessed as half life at 1 uM measured for 90 mins by LC-MS/MS analysis; assay type: ADME, cell-based, Hepatocyte
Outline: (§2)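 Pooled cryopreserved rat or human hepatocytes, 0.5 million cells/mL, ~37 °C, peptide at 1 μM initial. Supernatants analysed by LC–MS/MS with peak height referenced to time zero. t1/2 = −0.693/slope of ln concentration vs time. Duplicate experiments. Testosterone, midazolam and 4-methylumbelliferone served as metabolic-competence controls.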

[2] = Cytotoxicity against mouse AT84 cells assessed as inhibition of cell proliferation incubated for 4 hrs by MTT assay; assay type: functional, cell-based; details: AT84, 4 h
HL-60 = test: Cytotoxicity against human HL-60 cells assessed as inhibition of cell proliferation incubated for 4 hrs by MTS assay; assay type: functional, cell-based; details: HL-60, 4 h; outline: as §1
Cytochrome P450 2C9 [3] = target: T1, Cytochrome P450 2C9 (Homo sapiens, UniProt P11712); test: Inhibition of CYP2C9 in human liver microsomes using diclofenac as substrate assessed as reduction in substrate hydroxylation incubated for 30 mins in presence of beta-NADPH measured by LC-MS/MS analysis; assay type: ADME, Microsome
Outline: (§3)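 Pooled human liver microsomes (50 donors) in 100 mM phosphate, pH 7.4, with 2 mM β-NADPH. Protein 0.1 mg/mL (2A6, 2C8, 2C9, 2E1, 3A4) or 0.3 mg/mL (1A2, 2B6, 2C19, 2D6). Test article 0–100 μM final, preincubated ~37 °C 5 or 30 min before isoform-selective substrate. Quenched in methanol with internal standard. Metabolite measured by LC–MS/MS against standard curve. Duplicates, with selective inhibitor positive controls.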

Cytochrome P450 2C8 = Cytochrome P450 2C8 (Homo sapiens, UniProt P10632); test: Inhibition of CYP2C8 in human liver microsomes using paclitaxel as substrate assessed as reduction in substrate hydroxylation incubated for 5 mins in presence of beta-NADPH measured by LC-MS/MS analysis; assay type: ADME, Microsome; outline: as §3
Cytochrome P450 2A6 = Cytochrome P450 2A6 (Homo sapiens, UniProt P11509); test: Inhibition of CYP2A6 in human liver microsomes using coumarin as substrate assessed as reduction in substrate hydroxylation incubated for 30 mins in presence of beta-NADPH measured by LC-MS/MS analysis; assay type: ADME, Microsome; outline: as §3
Cytochrome P450 2C19 = Cytochrome P450 2C19 (Homo sapiens, UniProt P33261); test: Inhibition of CYP2C19 in human liver microsomes using (S)-mephenytoin as substrate assessed as reduction in substrate hydroxylation incubated for 5 mins in presence of beta-NADPH measured by LC-MS/MS analysis; assay type: ADME, Microsome; outline: as §3
[4] = Stability in pooled and cryopreserved rat hepatocytes assessed as half life at 1 uM measured for 90 mins by LC-MS/MS analysis; assay type: ADME, cell-based, Hepatocyte; outline: as §2
Cytochrome P450 1A2 = Cytochrome P450 1A2 (Homo sapiens, UniProt P05177); test: Inhibition of CYP1A2 in human liver microsomes using as phenacetin substrate assessed as reduction in O-deethylation of phenacetin incubated for 5 mins in presence of beta-NADPH by LC-MS/MS analysis; assay type: ADME, Microsome; outline: as §3
HCT-116 = test: Cytotoxicity against human HCT-116 cells assessed as inhibition of cell proliferation incubated for 4 hrs by MTS assay; assay type: functional, cell-based; details: HCT-116, 4 h; outline: as §1
[5] = Cytotoxicity against human MRC5 cells assessed as inhibition of cell proliferation incubated for 4 hrs by MTT assay; assay type: toxicity, cell-based
Outline: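 MRC-5 human embryonic lung fibroblasts cultured in MEM with 2 mM L-glutamine and 10% FBS, without antibiotics, at 37 °C in humidified 5% CO2. Cultures were tested for mycoplasma. IC50 from three or more independent measurements, given as mean ± SD.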

COLO 205 = test: Cytotoxicity against human COLO 205 cells assessed as inhibition of cell proliferation incubated for 4 hrs by MTS assay; assay type: functional, cell-based; details: COLO 205, 4 h; outline: as §1
OVCAR-3 = test: Cytotoxicity against human OVCAR-3 cells assessed as inhibition of cell proliferation incubated for 4 hrs by MTS assay; assay type: functional, cell-based; details: OVCAR-3, 4 h; outline: as §1
Cytochrome P450 2B6 = Cytochrome P450 2B6 (Homo sapiens, UniProt P20813); test: Inhibition of CYP2B6 in human liver microsomes using bupropion as substrate assessed as reduction in substrate hydroxylation incubated for 5 mins in presence of beta-NADPH measured by LC-MS/MS analysis; assay type: ADME, Microsome; outline: as §3
A498 = test: Cytotoxicity against human A498 cells assessed as inhibition of cell proliferation incubated for 4 hrs by MTS assay; assay type: functional, cell-based; details: A498, 4 h; outline: as §1
T47D = test: Cytotoxicity against human T47D cells assessed as inhibition of cell proliferation incubated for 4 hrs by MTS assay; assay type: functional, cell-based; outline: as §1
Cytochrome P450 2C9 [6] = target: T1, Cytochrome P450 2C9; test: Inhibition of CYP2C9 in human liver microsomes using diclofenac as substrate assessed as reduction in substrate hydroxylation incubated for 5 mins in presence of beta-NADPH measured by LC-MS/MS analysis; assay type: ADME, Microsome; outline: as §3
NAMALVA = test: Cytotoxicity against human NAMALVA cells assessed as inhibition of cell proliferation incubated for 4 hrs by MTS assay; assay type: functional, cell-based; outline: as §1
SK-OV-3 = test: Cytotoxicity against human SK-OV-3 cells assessed as inhibition of cell proliferation incubated for 4 hrs by MTS assay; assay type: functional, cell-based; details: SK-OV-3, 4 h; outline: as §1
Cytochrome P450 3A4 [7] = target: T2, Cytochrome P450 3A4 (Homo sapiens, UniProt P08684); test: Inhibition of CYP3A4 in human liver microsomes using testosterone as substrate assessed as reduction in substrate hydroxylation incubated for 30 mins in presence of beta-NADPH measured by LC-MS/MS analysis; assay type: ADME, Microsome; outline: as §3
PC-3 = test: Cytotoxicity against human PC-3 cells assessed as inhibition of cell proliferation incubated for 4 hrs by MTS assay; assay type: functional, cell-based; details: PC-3, 4 h; outline: as §1
MCF7 = test: Cytotoxicity against human MCF7 cells transfected with MDR1 assessed as inhibition of cell proliferation incubated for 4 hrs by MTS assay; assay type: functional, cell-based; details: MCF7, 4 h; outline: as §1
Cytochrome P450 3A4 [8] = target: T2, Cytochrome P450 3A4; test: Inhibition of CYP3A4 in human liver microsomes using midazolam as substrate assessed as reduction in substrate hydroxylation incubated for 5 mins in presence of beta-NADPH measured by LC-MS/MS analysis; assay type: ADME, Microsome; outline: as §3
SU-DHL-1 = test: Cytotoxicity against human SU-DHL-1 cells assessed as inhibition of cell proliferation incubated for 4 hrs by MTS assay; assay type: functional, cell-based; details: SU-DHL-1, 4 h; outline: as §1
HT-29 = test: Cytotoxicity against human HT-29 cells assessed as inhibition of cell proliferation incubated for 4 hrs by MTS assay; assay type: functional, cell-based; details: HT-29, 4 h; outline: as §1
Cytochrome P450 2D6 = Cytochrome P450 2D6 (Homo sapiens, UniProt P10635); test: Inhibition of CYP2D6 in human liver microsomes using bufuralol as substrate assessed as reduction in substrate hydroxylation incubated for 5 mins in presence of beta-NADPH measured by LC-MS/MS analysis; assay type: ADME, Microsome; outline: as §3
Sequence of Cytochrome P450 2D6 (P10635 whole entry): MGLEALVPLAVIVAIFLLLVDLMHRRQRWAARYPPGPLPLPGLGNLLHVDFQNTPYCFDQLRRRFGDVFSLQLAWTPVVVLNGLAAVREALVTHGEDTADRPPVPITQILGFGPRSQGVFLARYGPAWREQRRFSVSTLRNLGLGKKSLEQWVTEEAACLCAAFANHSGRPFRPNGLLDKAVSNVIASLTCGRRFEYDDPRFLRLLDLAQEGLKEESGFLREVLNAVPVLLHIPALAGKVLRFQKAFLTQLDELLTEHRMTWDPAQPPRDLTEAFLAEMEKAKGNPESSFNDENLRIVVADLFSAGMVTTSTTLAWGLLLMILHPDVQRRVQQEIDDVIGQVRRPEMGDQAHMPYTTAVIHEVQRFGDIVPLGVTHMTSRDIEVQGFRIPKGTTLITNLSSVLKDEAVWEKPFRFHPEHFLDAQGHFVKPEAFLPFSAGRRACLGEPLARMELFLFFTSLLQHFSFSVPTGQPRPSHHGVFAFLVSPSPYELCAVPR

T2 sequence (P08684 whole entry): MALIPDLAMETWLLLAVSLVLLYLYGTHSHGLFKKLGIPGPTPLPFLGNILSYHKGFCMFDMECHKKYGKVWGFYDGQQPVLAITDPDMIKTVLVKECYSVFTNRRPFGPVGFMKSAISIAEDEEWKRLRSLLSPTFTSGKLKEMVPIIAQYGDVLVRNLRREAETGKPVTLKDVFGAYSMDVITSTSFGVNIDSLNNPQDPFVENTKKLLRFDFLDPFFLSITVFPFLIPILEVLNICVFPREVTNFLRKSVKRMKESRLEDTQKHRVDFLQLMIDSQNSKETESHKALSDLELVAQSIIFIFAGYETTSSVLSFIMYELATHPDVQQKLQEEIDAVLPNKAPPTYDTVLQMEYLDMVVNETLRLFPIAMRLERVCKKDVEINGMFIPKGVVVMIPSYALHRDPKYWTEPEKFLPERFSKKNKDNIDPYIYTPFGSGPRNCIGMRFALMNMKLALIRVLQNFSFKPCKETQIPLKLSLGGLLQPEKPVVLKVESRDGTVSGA
T1 sequence (P11712 whole entry, canonical isoform): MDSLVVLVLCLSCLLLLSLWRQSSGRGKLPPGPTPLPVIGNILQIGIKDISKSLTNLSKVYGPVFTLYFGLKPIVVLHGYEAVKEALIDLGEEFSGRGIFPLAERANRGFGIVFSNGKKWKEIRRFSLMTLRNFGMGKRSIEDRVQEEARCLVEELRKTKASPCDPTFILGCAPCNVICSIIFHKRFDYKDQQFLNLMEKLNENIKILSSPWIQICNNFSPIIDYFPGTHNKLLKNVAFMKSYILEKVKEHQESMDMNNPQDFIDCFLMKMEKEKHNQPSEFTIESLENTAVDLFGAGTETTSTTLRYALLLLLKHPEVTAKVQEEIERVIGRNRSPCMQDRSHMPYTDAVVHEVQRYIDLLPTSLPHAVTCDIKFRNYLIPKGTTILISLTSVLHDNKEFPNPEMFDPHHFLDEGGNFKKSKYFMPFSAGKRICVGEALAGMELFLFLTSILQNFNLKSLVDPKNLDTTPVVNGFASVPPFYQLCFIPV
Sequence of Cytochrome P450 2A6 (P11509 whole entry): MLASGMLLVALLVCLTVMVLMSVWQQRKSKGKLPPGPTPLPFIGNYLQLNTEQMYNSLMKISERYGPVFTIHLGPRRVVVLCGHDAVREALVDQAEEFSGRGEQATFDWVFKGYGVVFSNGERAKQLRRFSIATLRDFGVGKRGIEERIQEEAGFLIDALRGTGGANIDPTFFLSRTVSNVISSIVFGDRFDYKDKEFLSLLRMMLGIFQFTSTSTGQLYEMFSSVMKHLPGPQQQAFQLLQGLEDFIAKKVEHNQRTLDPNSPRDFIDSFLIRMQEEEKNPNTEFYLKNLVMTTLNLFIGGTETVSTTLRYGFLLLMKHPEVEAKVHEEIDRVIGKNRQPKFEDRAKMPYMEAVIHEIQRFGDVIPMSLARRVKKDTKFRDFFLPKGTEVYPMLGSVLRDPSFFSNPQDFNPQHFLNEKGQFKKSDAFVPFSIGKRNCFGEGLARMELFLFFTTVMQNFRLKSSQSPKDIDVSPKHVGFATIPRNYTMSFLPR
Sequence of Cytochrome P450 1A2 (P05177 whole entry): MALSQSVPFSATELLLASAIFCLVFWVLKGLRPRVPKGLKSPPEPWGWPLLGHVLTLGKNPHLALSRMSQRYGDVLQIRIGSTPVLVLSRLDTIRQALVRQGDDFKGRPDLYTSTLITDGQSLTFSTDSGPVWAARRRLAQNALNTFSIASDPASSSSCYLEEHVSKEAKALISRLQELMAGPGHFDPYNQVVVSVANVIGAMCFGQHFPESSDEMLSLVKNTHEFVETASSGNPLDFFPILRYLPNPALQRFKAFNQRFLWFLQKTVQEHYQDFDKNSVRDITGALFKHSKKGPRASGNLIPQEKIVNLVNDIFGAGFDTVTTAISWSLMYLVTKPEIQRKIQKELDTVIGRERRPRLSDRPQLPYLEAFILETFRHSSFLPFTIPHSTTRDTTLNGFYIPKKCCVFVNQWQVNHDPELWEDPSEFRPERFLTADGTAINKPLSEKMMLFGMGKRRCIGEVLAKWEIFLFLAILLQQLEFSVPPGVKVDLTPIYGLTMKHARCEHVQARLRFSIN
Sequence of Cytochrome P450 2B6 (P20813 whole entry): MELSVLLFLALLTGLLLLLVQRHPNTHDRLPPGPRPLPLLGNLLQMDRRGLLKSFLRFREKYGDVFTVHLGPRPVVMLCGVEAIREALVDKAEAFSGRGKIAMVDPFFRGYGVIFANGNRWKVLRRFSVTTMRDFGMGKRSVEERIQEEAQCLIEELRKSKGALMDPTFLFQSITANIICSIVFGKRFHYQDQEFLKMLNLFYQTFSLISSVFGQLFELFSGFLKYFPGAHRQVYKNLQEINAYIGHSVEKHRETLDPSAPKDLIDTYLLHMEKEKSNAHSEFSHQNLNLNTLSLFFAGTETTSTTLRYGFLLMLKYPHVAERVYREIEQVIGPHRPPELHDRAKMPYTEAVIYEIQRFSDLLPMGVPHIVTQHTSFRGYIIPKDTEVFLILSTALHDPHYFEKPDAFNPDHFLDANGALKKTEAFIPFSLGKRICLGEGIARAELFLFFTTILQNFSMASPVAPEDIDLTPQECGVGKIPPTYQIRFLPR
Sequence of Cytochrome P450 2C19 (P33261 whole entry): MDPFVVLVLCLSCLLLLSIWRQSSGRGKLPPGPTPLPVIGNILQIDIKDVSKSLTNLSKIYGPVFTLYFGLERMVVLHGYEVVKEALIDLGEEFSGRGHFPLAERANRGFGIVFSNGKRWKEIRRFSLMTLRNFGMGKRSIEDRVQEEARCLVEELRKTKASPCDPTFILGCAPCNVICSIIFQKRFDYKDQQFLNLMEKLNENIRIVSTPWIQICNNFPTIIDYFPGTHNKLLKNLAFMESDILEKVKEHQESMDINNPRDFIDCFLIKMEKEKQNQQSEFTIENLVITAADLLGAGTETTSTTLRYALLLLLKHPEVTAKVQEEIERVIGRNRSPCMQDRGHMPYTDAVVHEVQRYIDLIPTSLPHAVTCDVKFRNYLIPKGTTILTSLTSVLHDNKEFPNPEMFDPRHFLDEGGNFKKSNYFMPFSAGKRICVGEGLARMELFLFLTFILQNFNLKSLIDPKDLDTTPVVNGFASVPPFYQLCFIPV
Sequence of Cytochrome P450 2C8 (P10632 whole entry): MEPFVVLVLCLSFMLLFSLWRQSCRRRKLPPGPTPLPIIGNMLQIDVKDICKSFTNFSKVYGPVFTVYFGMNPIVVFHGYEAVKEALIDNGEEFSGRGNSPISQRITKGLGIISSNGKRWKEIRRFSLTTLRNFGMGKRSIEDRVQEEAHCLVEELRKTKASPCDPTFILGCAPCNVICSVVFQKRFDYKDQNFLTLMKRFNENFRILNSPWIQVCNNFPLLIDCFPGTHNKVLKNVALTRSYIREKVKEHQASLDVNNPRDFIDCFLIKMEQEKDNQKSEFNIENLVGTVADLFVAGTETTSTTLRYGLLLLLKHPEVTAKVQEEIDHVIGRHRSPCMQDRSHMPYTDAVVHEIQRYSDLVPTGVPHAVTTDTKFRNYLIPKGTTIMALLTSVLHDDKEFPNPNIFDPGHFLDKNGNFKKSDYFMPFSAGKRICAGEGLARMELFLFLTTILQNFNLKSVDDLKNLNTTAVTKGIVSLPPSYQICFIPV

| SMILES | IC50 (Raji) [µM] | IC50 [2] [µM] | IC50 (HL-60) [µM] | IC50 (HCT-116) [µM] | IC50 at 4 h [5] [µM] | IC50 (COLO 205) [µM] | IC50 (OVCAR-3) [µM] | IC50 (A498) [µM] | IC50 (T47D) [µM] | IC50 (NAMALVA) [µM] | IC50 (SK-OV-3) [µM] | IC50 (PC-3) [µM] | IC50 (MCF7) [µM] | IC50 (SU-DHL-1) [µM] | IC50 (HT-29) [µM] | other results |
| --- | --- | --- | --- | --- | --- | --- | --- | --- | --- | --- | --- | --- | --- | --- | --- | --- |
| NCCCC[C@H](NC(=O)C(NC(=O)[C@H](Cc1c[nH]c2ccccc12)NC(=O)[C@H](CCCCN)NC(=O)[C@H](CCCCN)NC(=O)[C@H](Cc1c[nH]c2ccccc12)NC(=O)[C@H](Cc1c[nH]c2ccccc12)NC(=O)[C@H](CCCCN)NC(=O)[C@@H](N)CCCCN)C(c1ccccc1)c1ccccc1)C(N)=O (some centres not stated) (H-KKWWKKW[ξDip]K-NH2) | 4.9 | 11 | 2.1 | 3.4 | 34.3 | 2.6 | 5.2 | 2.9 | 1.2 | 3.6 | 7.2 | 4.4 | 2.5 | 2.3 | 3.3 | half-life at 1 µM [1]: 1.07 h; IC50 (Cytochrome P450 2C9 [3]): 8.7 µM; IC50 (Cytochrome P450 2C8): 10.2 µM; IC50 (Cytochrome P450 2A6): 26.3 µM; IC50 (Cytochrome P450 2C19): 23.3 µM; half-life at 1 µM [4]: 1.18 h; IC50 (Cytochrome P450 1A2): 37.9 µM; IC50 (Cytochrome P450 2B6): 27.7 µM; IC50 (Cytochrome P450 2C9 [6]): 8.8 µM; IC50 (Cytochrome P450 3A4 [7]): 12.1 µM; IC50 (Cytochrome P450 3A4 [8]): 18.8 µM; IC50 (Cytochrome P450 2D6): 21.9 µM |
| NCCCC[C@H](NC(=O)[C@H](Cc1c[nH]c2ccccc12)NC(=O)[C@H](Cc1c[nH]c2ccccc12)NC(=O)[C@H](CCCCN)NC(=O)[C@H](CCCCN)NC(=O)[C@H](Cc1c[nH]c2ccccc12)NC(=O)[C@H](Cc1ccc(-c2ccccc2)cc1)NC(=O)[C@H](CCCCN)NC(=O)[C@@H](N)CCCCN)C(N)=O (H-KK[Bip]WKKWWK-NH2) | 8.7 | 11.3 | 6.1 | 8.6 | 87 | 5.7 | 14.1 | 6.4 | 2.4 | 6.5 | 12.6 | 10.1 | 4.9 | 5.6 | 8.9 |  |
| NCCCC[C@H](NC(=O)[C@H](Cc1c[nH]c2ccccc12)NC(=O)[C@H](Cc1c[nH]c2ccccc12)NC(=O)[C@H](CCCCN)NC(=O)[C@H](CCCCN)NC(=O)[C@H](Cc1c[nH]c2ccccc12)NC(=O)C(Cc1ccc(-c2ccccc2)cc1)NC(=O)[C@H](CCCCN)NC(=O)[C@@H](N)CCCCN)C(N)=O (some centres not stated) (H-KK[ξBip]WKKWWK-NH2) | 16.1 | 17.7 | 6.1 | 7.6 | 151 | 4.9 | 14.3 | 7.9 | 4.2 | 8.5 | 17.7 | 9.3 | 8.4 | 4.6 | 10.5 |  |
| N=C(N)NCCC[C@H](NC(=O)[C@H](Cc1c[nH]c2ccccc12)NC(=O)[C@H](Cc1c[nH]c2ccccc12)NC(=O)[C@H](CCCNC(=N)N)NC(=O)[C@H](CCCNC(=N)N)NC(=O)C(NC(=O)[C@H](Cc1c[nH]c2ccccc12)NC(=O)[C@H](CCCNC(=N)N)NC(=O)[C@@H](N)CCCNC(=N)N)C(c1ccccc1)c1ccccc1)C(N)=O (some centres not stated) (H-RRW[ξDip]RRWWR-NH2) | 11.3 | 11.3 | 6.7 | 4.8 | 76 | 6.7 | 8.4 | 5.7 | 3.5 | 5.3 | 7.4 | 9.8 | 6.6 | 5 | 11.5 |  |
| NCCCC[C@H](NC(=O)[C@H](Cc1c[nH]c2ccccc12)NC(=O)[C@H](CCCCN)NC(=O)[C@H](CCCCN)NC(=O)C(NC(=O)[C@H](Cc1c[nH]c2ccccc12)NC(=O)[C@H](CCCCN)NC(=O)[C@H](CCCCN)NC(=O)[C@@H](N)Cc1c[nH]c2ccccc12)C(c1ccccc1)c1ccccc1)C(N)=O (some centres not stated) (H-WKKW[ξDip]KKWK-NH2) | 12.5 | 21 | 8 | 10.3 | 122 | 8.7 | 13.9 | 13.9 | 4.8 | 7.1 | 18.1 | 14.1 | 11 | 7.3 | 11 |  |
